Source: ChEMBL document CHEMBL3525907, “Studies on the metabolism and biological activity of the epimers of sulindac” (Drug Metab Dispos, 2011)
Active and inactive are the calls of the source. The calls are words filed in the database; no cut-off is given here.

Columns and labels:
[1] = Retention time in rat plasma measured after 4 hrs ip injection of sulindac; type: physicochemical, organism-based; conditions: in vivo
Zone of skin [2] = assay: Drug metabolism in Sprague-Dawley rat skin treated with (R)-Sulindac at 2 mg, ip after 0.5 to 4 hrs by HPLC analysis; conditions: in vivo
Zone of skin [3] = assay: Drug metabolism in Sprague-Dawley rat skin treated with (S)-Sulindac at 2 mg, ip after 0.5 to 4 hrs by HPLC analysis; conditions: in vivo
Liver [4] = assay: Drug metabolism in Sprague-Dawley rat liver treated with (R)-Sulindac at 2 mg, ip after 0.5 to 4 hrs by HPLC analysis; conditions: in vivo
Liver [5] = assay: Drug metabolism in Sprague-Dawley rat liver treated with (S)-Sulindac at 2 mg, ip after 0.5 to 4 hrs by HPLC analysis; conditions: in vivo
Brain [6] = assay: Drug metabolism in Sprague-Dawley rat brain treated with (R)-Sulindac at 2 mg, ip after 0.5 to 4 hrs by HPLC analysis; conditions: in vivo
Brain [7] = assay: Drug metabolism in Sprague-Dawley rat brain treated with (S)-Sulindac at 2 mg, ip after 0.5 to 4 hrs by HPLC analysis; conditions: in vivo
Plasma [8] = assay: Drug metabolism in Sprague-Dawley rat plasma treated with (R)-Sulindac at 2 mg, ip after 0.5 to 4 hrs by HPLC analysis; conditions: in vivo
Plasma [9] = assay: Drug metabolism in Sprague-Dawley rat plasma treated with (S)-Sulindac at 2 mg, ip after 0.5 to 4 hrs by HPLC analysis; conditions: in vivo
Liver microsome = assay: Drug metabolism in rat liver microsomes at 200 µM after 60 mins by HPLC analysis in presence of NADPH; conditions: 1 h
Cytochrome P450 1A1 = Cytochrome P450 1A1 (Rattus norvegicus, UniProt P00185); assay: Drug metabolism assessed as rat recombinant CYP1A1-mediated sulindac sulfone formation measured per pmol of protein at 200 uM after 90 mins by HPLC analysis; type: ADME; conditions: recombinant enzyme, 1.5 h
Outline: (§1)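 Recombinant rat or human P450 Supersomes (some with cytochrome b5, variable reductase) incubated with (R)-sulindac at 500 μM or (S)-sulindac at 200 μM plus NADPH-regenerating system in 100 mM potassium phosphate pH 7.4 at 37°C, linear up to 90 min; acetonitrile stop; sulfone by C18 HPLC at 330 nm; ≥3 runs; pmol/pmol enzyme/h, mean ± S.E.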

Cytochrome P450 1A2 [10] = biological target: Cytochrome P450 1A2 (Rattus norvegicus, UniProt P04799); assay: Drug metabolism assessed as rat recombinant CYP1A2-mediated sulindac sulfone formation measured per pmol of protein at 200 uM after 90 mins by HPLC analysis; type: ADME; conditions: recombinant enzyme, 1.5 h; outline: as §1
Cytochrome P450 1A2 [11] = biological target: Cytochrome P450 1A2 (Homo sapiens, UniProt P05177); assay: Drug metabolism assessed as human recombinant CYP1A2-mediated sulindac sulfone formation measured per pmol of protein at 200 uM after 90 mins by HPLC analysis; type: ADME; conditions: recombinant enzyme, 1.5 h; outline: as §1
Cytochrome P450 1B1 = Cytochrome P450 1B1 (Homo sapiens, UniProt Q16678); assay: Drug metabolism assessed as human recombinant CYP1B1-mediated sulindac sulfone formation measured per pmol of protein at 200 uM after 90 mins by HPLC analysis; type: ADME; conditions: recombinant enzyme, 1.5 h; outline: as §1
Cytochrome P450 3A4 = Cytochrome P450 3A4 (Homo sapiens, UniProt P08684); assay: Drug metabolism assessed as human recombinant CYP3A4-mediated sulindac sulfone formation measured per pmol of protein at 200 uM after 90 mins by HPLC analysis; type: ADME; conditions: recombinant enzyme, 1.5 h; outline: as §1
Cytochrome P450 3A2 = Cytochrome P450 3A2 (Rattus norvegicus, UniProt P05183); assay: Drug metabolism assessed as rat recombinant CYP3A2-mediated sulindac sulfone formation measured per pmol of protein at 200 uM after 90 mins by HPLC analysis; type: ADME; conditions: recombinant enzyme, 1.5 h; outline: as §1
Cytochrome P450 2B1 = Cytochrome P450 2B1 (Rattus norvegicus, UniProt P00176); assay: Drug metabolism assessed as rat recombinant CYP2B1-mediated sulindac sulfone formation measured per pmol of protein at 200 uM after 90 mins by HPLC analysis; type: ADME; conditions: recombinant enzyme, 1.5 h; outline: as §1
Cytochrome P450 2C8 = Cytochrome P450 2C8 (Homo sapiens, UniProt P10632); assay: Drug metabolism assessed as human recombinant CYP2C8-mediated sulindac sulfone formation measured per pmol of protein at 200 uM after 90 mins by HPLC analysis; type: ADME; conditions: recombinant enzyme, 1.5 h; outline: as §1
Cytochrome P450 2C9 = Cytochrome P450 2C9 (Homo sapiens, UniProt P11712); assay: Drug metabolism assessed as human recombinant CYP2C9-mediated sulindac sulfone formation measured per pmol of protein at 200 uM after 90 mins by HPLC analysis; type: ADME; conditions: recombinant enzyme, 1.5 h; outline: as §1
Cytochrome P450 2C19 = Cytochrome P450 2C19 (Homo sapiens, UniProt P33261); assay: Drug metabolism assessed as human recombinant CYP2C19-mediated sulindac sulfone formation measured per pmol of protein at 200 uM after 90 mins by HPLC analysis; type: ADME; conditions: recombinant enzyme, 1.5 h; outline: as §1
Cytochrome P450 2D6 = Cytochrome P450 2D6 (Homo sapiens, UniProt P10635); assay: Drug metabolism assessed as human recombinant CYP2D6-mediated sulindac sulfone formation measured per pmol of protein at 200 uM after 90 mins by HPLC analysis; type: ADME; conditions: recombinant enzyme, 1.5 h; outline: as §1
[12] = biological target: Mitochondrial peptide methionine sulfoxide reductase (Rattus norvegicus, UniProt Q923M1); assay: Drug metabolism in rat liver S100 fraction assessed as MSRA-mediated reduced product formation measured per mg of protein at 200 uM by HPLC analysis; type: ADME, tissue-based
MRC5 = assay: Cytoprotective activity in TBHP-induced human MRC5 cells at 500 uM incubated for 48 hrs prior to TBHP-challenge measured after 2 hrs; type: functional, cell-based
Outline: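 Normal lung cells preincubated 48 h with 500 μM (R)- or (S)-sulindac or no drug, then challenged with TBHP; viability expressed as percent of cells not exposed to TBHP; mean and S.E. of five repeats; p < 0.05 versus no-drug controls.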

A549 = assay: Potentiation of TBHP-induced cytotoxicity in human A549 cells at 500 uM incubated for 48 hrs prior to TBHP-challenge measured after 2 hrs; type: functional, cell-based

Cytochrome P450 1A1, sequence (P00185 whole entry): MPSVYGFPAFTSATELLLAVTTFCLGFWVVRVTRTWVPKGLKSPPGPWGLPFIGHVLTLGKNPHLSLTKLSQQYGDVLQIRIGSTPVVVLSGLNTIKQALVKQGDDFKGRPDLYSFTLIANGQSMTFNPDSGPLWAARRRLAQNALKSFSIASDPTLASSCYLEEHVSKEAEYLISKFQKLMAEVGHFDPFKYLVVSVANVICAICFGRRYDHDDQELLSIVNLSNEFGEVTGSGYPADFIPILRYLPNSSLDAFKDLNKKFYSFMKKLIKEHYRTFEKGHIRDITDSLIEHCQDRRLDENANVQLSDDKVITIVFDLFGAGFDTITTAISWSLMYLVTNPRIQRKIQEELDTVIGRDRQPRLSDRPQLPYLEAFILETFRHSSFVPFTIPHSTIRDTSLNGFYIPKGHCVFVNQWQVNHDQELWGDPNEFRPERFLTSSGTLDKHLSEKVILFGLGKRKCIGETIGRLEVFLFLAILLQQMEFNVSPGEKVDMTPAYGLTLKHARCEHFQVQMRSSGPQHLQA
Cytochrome P450 2D6, sequence (P10635 whole entry): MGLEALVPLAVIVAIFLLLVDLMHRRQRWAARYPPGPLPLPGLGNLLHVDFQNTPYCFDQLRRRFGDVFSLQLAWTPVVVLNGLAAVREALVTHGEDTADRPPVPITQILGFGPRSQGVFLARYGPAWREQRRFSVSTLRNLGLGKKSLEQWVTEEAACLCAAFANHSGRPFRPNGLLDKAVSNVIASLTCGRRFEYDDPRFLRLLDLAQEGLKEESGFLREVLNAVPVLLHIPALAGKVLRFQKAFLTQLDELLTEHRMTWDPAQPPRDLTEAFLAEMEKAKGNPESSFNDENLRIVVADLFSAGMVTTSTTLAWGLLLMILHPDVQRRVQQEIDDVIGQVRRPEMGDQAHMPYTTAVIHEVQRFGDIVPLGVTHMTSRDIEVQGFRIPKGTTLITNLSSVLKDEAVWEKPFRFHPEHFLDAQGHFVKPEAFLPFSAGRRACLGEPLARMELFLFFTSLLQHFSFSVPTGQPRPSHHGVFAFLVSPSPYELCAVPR
Cytochrome P450 1B1, sequence (Q16678 whole entry): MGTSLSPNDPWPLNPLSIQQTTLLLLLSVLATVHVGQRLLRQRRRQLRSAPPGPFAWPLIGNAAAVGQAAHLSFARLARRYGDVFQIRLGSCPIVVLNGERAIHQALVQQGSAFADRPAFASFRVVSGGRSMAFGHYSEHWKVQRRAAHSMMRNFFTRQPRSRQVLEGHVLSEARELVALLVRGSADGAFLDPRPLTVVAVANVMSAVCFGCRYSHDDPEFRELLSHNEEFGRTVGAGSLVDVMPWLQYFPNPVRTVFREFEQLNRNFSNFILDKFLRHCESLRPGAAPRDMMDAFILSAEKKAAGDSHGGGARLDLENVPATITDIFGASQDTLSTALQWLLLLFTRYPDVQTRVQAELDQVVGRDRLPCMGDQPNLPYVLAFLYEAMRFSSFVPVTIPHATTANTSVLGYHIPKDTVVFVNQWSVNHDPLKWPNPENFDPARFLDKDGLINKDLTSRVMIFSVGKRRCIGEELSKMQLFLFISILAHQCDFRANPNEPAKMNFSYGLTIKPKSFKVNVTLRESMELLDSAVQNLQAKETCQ
Cytochrome P450 1A2 (Rattus norvegicus, UniProt P04799), sequence (P04799 whole entry): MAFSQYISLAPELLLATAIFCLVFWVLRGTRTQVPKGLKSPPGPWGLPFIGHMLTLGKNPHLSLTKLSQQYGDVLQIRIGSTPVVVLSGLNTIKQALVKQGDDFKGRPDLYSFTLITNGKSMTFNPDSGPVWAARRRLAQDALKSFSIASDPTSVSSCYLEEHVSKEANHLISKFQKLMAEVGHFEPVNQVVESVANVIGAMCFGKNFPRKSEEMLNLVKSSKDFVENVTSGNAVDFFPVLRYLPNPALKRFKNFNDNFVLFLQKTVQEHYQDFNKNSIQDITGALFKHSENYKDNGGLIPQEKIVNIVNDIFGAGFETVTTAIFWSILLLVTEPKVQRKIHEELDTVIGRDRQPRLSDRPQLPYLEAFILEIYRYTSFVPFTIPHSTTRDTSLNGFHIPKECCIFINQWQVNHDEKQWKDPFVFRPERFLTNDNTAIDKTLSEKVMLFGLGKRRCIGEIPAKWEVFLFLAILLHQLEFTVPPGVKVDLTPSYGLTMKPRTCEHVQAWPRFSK
Cytochrome P450 2C8, sequence (P10632 whole entry): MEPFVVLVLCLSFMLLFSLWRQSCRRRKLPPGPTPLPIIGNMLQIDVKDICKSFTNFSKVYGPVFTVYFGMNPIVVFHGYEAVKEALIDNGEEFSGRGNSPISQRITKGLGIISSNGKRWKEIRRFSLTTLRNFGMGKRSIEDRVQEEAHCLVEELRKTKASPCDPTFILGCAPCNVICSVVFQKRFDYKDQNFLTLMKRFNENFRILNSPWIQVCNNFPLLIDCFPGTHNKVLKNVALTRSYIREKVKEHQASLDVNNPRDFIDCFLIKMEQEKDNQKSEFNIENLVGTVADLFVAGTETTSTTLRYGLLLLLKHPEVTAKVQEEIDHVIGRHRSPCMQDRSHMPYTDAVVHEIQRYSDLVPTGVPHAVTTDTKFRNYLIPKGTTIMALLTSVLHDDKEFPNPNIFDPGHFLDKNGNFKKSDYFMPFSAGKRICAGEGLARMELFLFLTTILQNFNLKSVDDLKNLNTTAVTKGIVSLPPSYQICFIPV
Mitochondrial peptide methionine sulfoxide reductase, sequence (Q923M1 whole entry): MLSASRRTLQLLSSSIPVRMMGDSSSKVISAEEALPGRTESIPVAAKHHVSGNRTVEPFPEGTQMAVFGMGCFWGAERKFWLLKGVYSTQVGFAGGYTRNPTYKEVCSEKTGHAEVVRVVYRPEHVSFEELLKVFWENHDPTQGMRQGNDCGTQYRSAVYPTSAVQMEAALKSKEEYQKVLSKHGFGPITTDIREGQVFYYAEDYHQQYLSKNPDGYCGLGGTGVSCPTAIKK
Cytochrome P450 3A4, sequence (P08684 whole entry): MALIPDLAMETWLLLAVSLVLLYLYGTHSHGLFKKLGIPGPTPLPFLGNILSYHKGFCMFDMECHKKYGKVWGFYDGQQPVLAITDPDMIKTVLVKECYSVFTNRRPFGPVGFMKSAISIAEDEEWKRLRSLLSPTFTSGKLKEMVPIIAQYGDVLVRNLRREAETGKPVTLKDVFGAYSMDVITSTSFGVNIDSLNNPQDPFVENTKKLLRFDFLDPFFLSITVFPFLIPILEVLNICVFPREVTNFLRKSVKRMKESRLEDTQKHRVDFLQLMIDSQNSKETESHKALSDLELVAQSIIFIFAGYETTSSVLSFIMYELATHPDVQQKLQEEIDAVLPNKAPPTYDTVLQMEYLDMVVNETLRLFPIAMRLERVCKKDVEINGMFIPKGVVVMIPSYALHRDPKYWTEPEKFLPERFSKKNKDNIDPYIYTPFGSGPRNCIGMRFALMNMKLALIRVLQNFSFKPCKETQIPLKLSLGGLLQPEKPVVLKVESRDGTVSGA
Cytochrome P450 1A2 (Homo sapiens, UniProt P05177), sequence (P05177 whole entry): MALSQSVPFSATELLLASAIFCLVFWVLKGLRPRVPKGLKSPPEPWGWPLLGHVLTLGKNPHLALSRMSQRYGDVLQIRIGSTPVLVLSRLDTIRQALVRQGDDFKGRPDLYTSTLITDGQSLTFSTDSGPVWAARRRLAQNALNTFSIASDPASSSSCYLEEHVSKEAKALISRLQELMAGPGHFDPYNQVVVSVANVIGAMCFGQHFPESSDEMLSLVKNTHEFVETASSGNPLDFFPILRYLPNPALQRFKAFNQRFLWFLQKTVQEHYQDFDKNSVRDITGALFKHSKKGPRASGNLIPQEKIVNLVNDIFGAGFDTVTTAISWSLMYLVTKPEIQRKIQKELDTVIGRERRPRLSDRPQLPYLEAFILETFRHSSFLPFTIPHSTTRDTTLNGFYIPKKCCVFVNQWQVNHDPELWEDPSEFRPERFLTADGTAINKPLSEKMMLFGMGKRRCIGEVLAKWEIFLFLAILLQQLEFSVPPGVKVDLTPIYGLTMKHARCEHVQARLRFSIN
Cytochrome P450 2C9, sequence (P11712 whole entry): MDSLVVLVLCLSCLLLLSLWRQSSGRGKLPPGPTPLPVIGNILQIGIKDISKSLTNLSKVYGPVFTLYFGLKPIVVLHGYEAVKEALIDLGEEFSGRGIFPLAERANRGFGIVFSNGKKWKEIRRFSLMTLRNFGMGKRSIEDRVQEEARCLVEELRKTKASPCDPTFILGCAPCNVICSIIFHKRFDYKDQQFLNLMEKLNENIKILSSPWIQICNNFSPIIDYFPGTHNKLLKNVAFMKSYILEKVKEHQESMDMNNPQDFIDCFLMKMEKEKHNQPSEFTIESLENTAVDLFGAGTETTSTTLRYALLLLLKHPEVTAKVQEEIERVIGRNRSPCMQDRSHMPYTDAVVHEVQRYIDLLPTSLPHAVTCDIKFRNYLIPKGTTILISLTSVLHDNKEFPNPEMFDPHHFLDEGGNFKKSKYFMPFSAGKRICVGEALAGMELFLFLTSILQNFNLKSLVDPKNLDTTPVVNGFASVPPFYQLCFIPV
Cytochrome P450 2B1, sequence (P00176 whole entry): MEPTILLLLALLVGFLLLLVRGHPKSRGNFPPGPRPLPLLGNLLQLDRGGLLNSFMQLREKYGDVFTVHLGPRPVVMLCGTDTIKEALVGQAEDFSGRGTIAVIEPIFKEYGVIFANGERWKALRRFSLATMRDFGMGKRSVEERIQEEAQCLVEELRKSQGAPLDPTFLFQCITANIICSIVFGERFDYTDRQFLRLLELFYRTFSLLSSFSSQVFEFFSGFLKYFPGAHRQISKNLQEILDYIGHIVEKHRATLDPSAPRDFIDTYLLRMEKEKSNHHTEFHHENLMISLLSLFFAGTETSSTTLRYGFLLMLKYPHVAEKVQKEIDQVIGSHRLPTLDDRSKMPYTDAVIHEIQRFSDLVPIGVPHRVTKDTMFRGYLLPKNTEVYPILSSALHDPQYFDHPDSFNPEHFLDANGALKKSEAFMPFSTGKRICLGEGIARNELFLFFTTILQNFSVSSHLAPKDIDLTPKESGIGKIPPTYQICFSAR

Retention_time [1] [min]	Drug metabolism (Zone of skin [2])	Drug metabolism (Zone of skin [3])	Drug metabolism (Liver [4])	Drug metabolism (Liver [5])	Drug metabolism (Brain [6])	Drug metabolism (Brain [7])	Drug metabolism (Plasma [8])	Drug metabolism (Plasma [9])	Compound	other results
7.1	metabolite_detected	metabolite_detected	metabolite_detected	metabolite_detected	metabolite_detected	metabolite_detected	metabolite_detected	metabolite_detected	CSc1ccc(/C=C2/C(C)=C(CC(=O)O)c3cc(F)ccc32)cc1 [SULINDAC SULFIDE]	
1.5	metabolite_detected	metabolite_detected	metabolite_detected	metabolite_detected	metabolite_detected	metabolite_detected	metabolite_detected	metabolite_detected	CC1=C(CC(=O)O)c2cc(F)ccc2/C1=C\c1ccc(S(C)(=O)=O)cc1 [EXISULIND]	Drug metabolism (Liver microsome): metabolite_detected
									CC1=C(CC(=O)O)c2cc(F)ccc2/C1=C\c1ccc([S@+](C)[O-])cc1	Drug metabolism (Cytochrome P450 1A1): 22 pmol/h; Drug metabolism (Cytochrome P450 1A2 [10]): 24 pmol/h; Drug metabolism (Cytochrome P450 1A2 [11]): 34 pmol/h; Drug metabolism (Cytochrome P450 1B1): 0 pmol/h; Drug metabolism (Cytochrome P450 3A4): 29 pmol/h; Drug metabolism (Cytochrome P450 3A2): metabolite_not_detected; Drug metabolism (Cytochrome P450 2B1): metabolite_not_detected; Drug metabolism (Cytochrome P450 2C8): metabolite_not_detected; Drug metabolism (Cytochrome P450 2C9): metabolite_not_detected; Drug metabolism (Cytochrome P450 2C19): metabolite_not_detected; Drug metabolism (Cytochrome P450 2D6): metabolite_not_detected; Drug metabolism [12]: metabolite_detected; Activity (MRC5): Active; Activity (A549): Active
